The nature of assay [1]: inhibitors of TNFa-induced NFkB p65 translocation, primary screen, imaging, HUVEC, MLSMR starter and 10KST1 sets (AID 438;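 active means inhibition above 20% together with a positive visual image hit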;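 further: compound added about 3h40 before a 20 min TNFalpha stimulation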;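 on inhibition: signal is the nuclear over cytoplasmic p65 intensity ratio per well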). The following applies: HUVEC TNFa-induced p65 nuclear translocation; cell count: measured here: nuclei count (cytotoxicity indicator), at 2.08 µM; inhibition: at 2 µM, stronger effect = higher value, 0% TNFa-plus-vehicle, 100% no-TNFa wells.
Assay [2] can be described thus: inhibitors of mutant huntingtin aggregation, primary screen, imaging, exon1htt(103Q)mCFP cells, high-content imaging (AID 483;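 active means visual image review flags a hit and inhibition of aggregation exceeds 20%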;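 further: compound exposure lasted 3 days before fixation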;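 on nuclei count: percent of the per-plate median nuclei count of sample wells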). Particulars: exon1htt(103Q)mCFP cell line, aggregate imaging, at 2 µM; inhibition of aggregation: stronger effect = higher value; nuclei count: measured here: cell count, toxicity.
Assay [3] can be described thus: inhibitors of E-selectin induction by TNFa, primary screen, imaging, HUVEC, immunofluorescence, MLSMR starter and 10KST1 sets (AID 487;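 active means visually confirmed hit in the image check and inhibition above 20%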;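 on inhibition: signal is fraction of cell area covered by stained E-selectin grains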;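 on nuclei count: 100% = median nuclei count of all wells on the same plate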). Particulars: HUVEC TNFalpha-induced E-selectin immunofluorescence imaging, at 2 µM; inhibition: stronger effect = higher value; nuclei count: measured here: cell number, toxicity.
Assay [4] deals with Voltage-gated potassium channel subunit beta-2 (Rattus norvegicus) (UniProt P62483). Kind of assay: KvBeta enzyme negative modulators, primary screen, biochemical, NADPH fluorescence (AID 622).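 Further: slope of raw intensity against log time taken from 70 to 1610 s.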 The following applies: recombinant KvBeta, 4-cyanobenzaldehyde reduction, at 10 µM, stronger effect = higher value.
Voltage-gated potassium channel subunit beta-2 (Rattus norvegicus), sequence (P62483 whole entry, looked up): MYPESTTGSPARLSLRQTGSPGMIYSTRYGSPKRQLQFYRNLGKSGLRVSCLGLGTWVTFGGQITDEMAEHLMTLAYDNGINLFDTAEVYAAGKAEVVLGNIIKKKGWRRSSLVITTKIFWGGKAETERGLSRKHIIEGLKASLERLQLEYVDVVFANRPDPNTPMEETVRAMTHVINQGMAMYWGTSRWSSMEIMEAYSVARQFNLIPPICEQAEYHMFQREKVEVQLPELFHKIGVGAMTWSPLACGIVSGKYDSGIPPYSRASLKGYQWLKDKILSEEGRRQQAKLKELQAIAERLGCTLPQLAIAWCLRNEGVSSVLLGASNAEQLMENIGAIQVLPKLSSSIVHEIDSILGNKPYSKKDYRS
Assay [5] shares this target. Kind of assay: KvBeta positive modulators, primary screen, biochemical, NADPH fluorescence (AID 623;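 active means NADPH fluorescence slope more negative than the mean of all samples by about 3 SD, 99.7% confidence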;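 further: fluorescence intensity change per second fitted from 20 to 320 s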). Particulars: Recombinant KvBeta, NADPH fluorescence decrease slope, 10 min; at 10 µM; stronger effect = lower value.
For assay [6], the target named is Alpha-2C adrenergic receptor (Homo sapiens) (UniProt P18825). Kind of assay: modulators of alpha2C/GIRK thallium flux, primary screen, cell-based, HEK293 alpha2C/GIRK1/2 (AID 624;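 active means fluorescence slope after compound addition differing from the mean of all screened samples at 99.7% confidence, in either direction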;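 further: slope of fluorescence ratio to pre-addition baseline per second over 15 to 24 s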). Particulars: thallium flux BTC fluorescence, at 10 µM, actives lie on both sides.
Alpha-2C adrenergic receptor (Homo sapiens), sequence (P18825 whole entry, looked up): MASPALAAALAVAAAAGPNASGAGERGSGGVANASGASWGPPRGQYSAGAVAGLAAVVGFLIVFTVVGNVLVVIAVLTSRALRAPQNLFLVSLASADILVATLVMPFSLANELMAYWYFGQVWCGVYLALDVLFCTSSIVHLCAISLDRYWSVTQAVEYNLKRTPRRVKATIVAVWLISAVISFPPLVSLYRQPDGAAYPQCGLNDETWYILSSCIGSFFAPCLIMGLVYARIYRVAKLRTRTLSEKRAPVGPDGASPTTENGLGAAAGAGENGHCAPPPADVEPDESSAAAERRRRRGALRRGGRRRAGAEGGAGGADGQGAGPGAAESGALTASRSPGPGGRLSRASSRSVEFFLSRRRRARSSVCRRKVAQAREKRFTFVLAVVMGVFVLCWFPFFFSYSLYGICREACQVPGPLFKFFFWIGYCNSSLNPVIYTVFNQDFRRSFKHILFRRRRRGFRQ
The nature of assay [7]: inhibitors of larval lipid processing in zebrafish, primary screen, whole organism, PED6 fluorescence, gall bladder and intestine (AID 686;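 active means a full or partial loss of lipid-probe fluorescence in the fish gall bladder, intestine or both, judged by eye; inactive means no fluorescence loss, or compound toxic to the fish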;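 further: larvae 5 to 7 days old with five fish per well; signal comes from phospholipase A2 cleavage of quenched PED6 carried via bile; overnight exposure to compound and PED6 before scoring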). The following applies: Zebrafish larvae PED6 lipid processing, fluorescence scoring; screened at 20 µM (by protocol). The procedure, abridged: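 Also added: quenched phospholipase substrate PED6, 100 nM final, ingested by larvae; System: zebrafish larvae, 5-7 d; Quantity: 5 larvae per well; Compound: 20 µM single dose; Schedule: overnight compound and PED6 incubation; Read-out: visual per-well fluorescence inhibition score; Measured by: By-eye fluorescence microscopy; Medium: E3.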

The nature of assay [8]: inhibitors of Sendai virus-induced IRF3 signaling, primary screen, TLR/RLR signaling modifier project, cell-based, Sendai virus stimulus, luciferase, 10K MLSCN set (AID 602276;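 active means inhibition at or above 50% at 10 µM; inactive means inhibition below 50%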;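 further: firefly luciferase from ISG56 promoter only with Renilla not read in this screen; 0% = Sendai virus plus DMSO and 100% = medium plus DMSO without virus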). The following applies: HEK293 RL24 IRF3 luciferase reporter, at 10 µM, stronger effect = higher value. A general note: Reporter assays use an easily measured gene product as a stand-in for the process of interest.

Assay [9] in a line: inhibitors of poly I:C-induced TLR3 signaling, primary screen, cell-based, poly I:C stimulus, luciferase, 10K MLSCN set (AID 602277;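 active means inhibition of the reporter signal at or above 50%; inactive means inhibition below 50%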). The following applies: HEK293-TLR3 RL24 IRF3 luciferase reporter, at 10 µM, stronger effect = higher value.

Each structure is given as a SMILES string. The source made the active and inactive calls.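 How the source made its calls, unless noted: active means fluorescence slope higher than the sample average by over 3 SD (cut at about -0.22 in these data, passing the limit was not always enough); inactive means the rest.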

A word on the inhibition: it is the relative decrease from the control value, in per cent.

For `Cc1cccc(C)c1-n1nnnc1SCSc1nnnn1-c1c(C)cccc1C`, in assay [1], the cell count worked out at 409. Moreover, the inhibition in assay [1] was 7.5% (inactive); in assay [3] it was -231% (inactive); in assay [8], 4.69% (inactive); in assay [9], 15% (inactive). Also, in assay [2], the inhibition of aggregation is -3.2% (inactive). Further, the nuclei count in assay [2] came to 101%; in assay [3] it was 116%. Further, in [4], the fluorescence slope is -0.445 (inactive). In [5], the NADPH fluorescence slope is -2.4e-07 (inactive). Also, the slope in assay [6] was 0.00806 (inactive). Further, the result in assay [7] was inactive.

Regarding `CC1(C)CC2CC(C)(CN2S(=O)(=O)c2ccc(N)cc2)C1` (stereo not drawn), the cell count in assay [1] came out at 613. For the same compound, the inhibition in [1] was -9.2% (inactive); in assay [3], 65.6% (inactive); in [8] it was 10.2% (inactive); in [9], 18.5% (inactive). The inhibition of aggregation in assay [2] is 30.3% (inactive). The nuclei count in assay [2] stood at 79.8%; in assay [3] it was 60.2%. The fluorescence slope in assay [4] was -0.374 (inactive). The NADPH fluorescence slope in assay [5] was -6.2e-05 (inactive). Further, the slope in assay [6] was 0.00585 (inactive). Further, the call in [7] was inactive.

In the case of `CCC1CCCCN1S(=O)(=O)c1ccc(C(=O)Nc2nnc(-c3ccccc3Cl)o2)cc1` (stereo not drawn), the cell count in [1] stood at 322. The inhibition in assay [1] was 5.2% (inactive); in [3] it was -52.8% (inactive); in assay [8], 18.8% (inactive); in assay [9] it was 16.9% (inactive). For the same compound, the inhibition of aggregation in assay [2] was -1.5% (inactive). The nuclei count came out at 107% in assay [2] and 108% in [3]. Further, the fluorescence slope in assay [4] was -0.511 (inactive). The NADPH fluorescence slope in assay [5] was -3.2e-05 (inactive). Moreover, in [6], the slope is 0.00627 (inactive).

As to `C1CCN=C(Nc2nc3c(s2)CCCC3)CC1`, in assay [1], the cell count turned out to be 432. The inhibition in assay [1] was 7.3% (inactive); in assay [3], 8.7% (inactive); in [8] it was -23.9% (inactive); in [9], -50% (inactive). For the same compound, the inhibition of aggregation in assay [2] was -10.9% (inactive). Besides, the nuclei count in assay [2] worked out at 118%; in [3] it was 110%. In assay [4], the fluorescence slope was -0.413 (inactive). In assay [5], the NADPH fluorescence slope was -3.8e-05 (inactive). In [6], the slope was 0.00517 (inactive). The compound was classed as inactive in assay [7].

On to `CC1=Nn2c(nnc2-c2ccccc2)SC1`, for which, in [1], the cell count was found to be 303. For the same compound, the inhibition was -2.7% (inactive) in assay [1], -19.2% (inactive) in [3], 11.5% (inactive) in assay [8] and -4.42% (inactive) in assay [9]. Further, in [2], the inhibition of aggregation is -6.5% (inactive). Moreover, the nuclei count in assay [2] worked out at 121%; in assay [3] it was 108%. Further, in [4], the fluorescence slope is -0.374 (inactive). Besides, the NADPH fluorescence slope in [5] is -1.6e-05 (inactive). In addition, the slope in [6] was 0.00576 (inactive). In addition, the compound was classed as inactive in assay [7].

`CCOC(=O)Cn1c(N2CCOCC2)nc2c1c(=O)[nH]c(=O)n2C`: in assay [1], the cell count worked out at 673. The inhibition in assay [1] was -8.7% (inactive); in assay [3] it was -0.1% (inactive); in assay [8], 9.13% (inactive); in [9], 21.5% (inactive). Moreover, in assay [2], the inhibition of aggregation is -18.2% (inactive). Besides, the nuclei count in assay [2] turned out to be 118%; in [3], 107%. Moreover, the fluorescence slope in assay [4] was -0.415 (inactive). Also, the NADPH fluorescence slope in assay [5] was -6.2e-05 (inactive). Further, the slope in assay [6] was 0.00268 (inactive).

With `CCOC(=O)C1=C(N)OC2=C(C(=O)CC(C)(C)C2)C1c1ccoc1` (stereo not drawn), the cell count in assay [1] came to 774. Further, the inhibition in [1] is -12.9% (inactive); in assay [3], -15.3% (inactive); in assay [8], 3.82% (inactive); in assay [9], 7.84% (inactive). Further, the inhibition of aggregation in assay [2] is -14.6% (inactive). Further, the nuclei count in [2] turned out to be 78.3%; in assay [3] it was 110%. In [4], the fluorescence slope is -0.418 (inactive). The NADPH fluorescence slope in assay [5] is -4e-05 (inactive). In addition, in assay [6], the slope was 0.00368 (inactive).

On to `CC(C)c1cc(C(=O)Nc2cccnc2)no1`, for which, in assay [1], the cell count worked out at 250. For the same compound, the inhibition was -2.8% (inactive) in assay [1], -9.6% (inactive) in assay [3], -22.1% (inactive) in [8] and -67.3% (inactive) in assay [9]. For the same compound, the inhibition of aggregation in assay [2] was -12.9% (inactive). Moreover, the results for the nuclei count in assay [2] and in assay [3] were 103% and 115%, respectively. Besides, the fluorescence slope in assay [4] was -0.398 (inactive). Also, the NADPH fluorescence slope in assay [5] is -6.1e-05 (inactive). In assay [6], the slope is 0.00525 (inactive). In assay [7], the outcome was inactive.

As to `COc1ccccc1N(CC(=O)NC1CCCC1)C(=O)c1csnn1`, in assay [1], the cell count came out at 723. The inhibition in assay [1] was -1.7% (inactive); in assay [3], -49.4% (inactive); in assay [8], -0.44% (inactive); in assay [9] it was 1.68% (inactive). In addition, in assay [2], the inhibition of aggregation was 10.7% (inactive). In addition, the nuclei count in assay [2] came to 109%; in [3] it was 126%. In assay [4], the fluorescence slope was -0.365 (inactive). In addition, the NADPH fluorescence slope in assay [5] is -2.7e-05 (inactive). Further, in assay [6], the slope is 0.00495 (inactive). Besides, the compound was classed as inactive in assay [7].

Turning to `CC(=O)c1ccc(N2CCN(C(=O)c3cc(C)on3)CC2)cc1`, the cell count in assay [1] amounted to 319. In addition, the inhibition in assay [1] was 0% (inactive); in assay [3] it was 40.6% (inactive); in assay [8], 2.68% (inactive); in [9], -0.354% (inactive). In addition, the inhibition of aggregation in assay [2] was 18.7% (inactive). For the same compound, the nuclei count in [2] is 102%; in assay [3], 80.7%. In assay [4], the fluorescence slope was -0.465 (inactive). Besides, the NADPH fluorescence slope in assay [5] was -4.5e-05 (inactive). Besides, the slope in assay [6] is 0.00513 (inactive). For the same compound, the compound was called inactive in [7].

Turning to `Cc1onc(-c2ccccc2)c1C(=O)NCCN1CCOCC1`, the cell count in [1] amounted to 387. Moreover, the inhibition is 5% (inactive) in [1], 9.3% (inactive) in assay [3], 0.171% (inactive) in [8] and 0.994% (inactive) in assay [9]. The inhibition of aggregation in assay [2] was -14% (inactive). The nuclei count in assay [2] amounted to 129%; in assay [3] it was 93.5%. Also, the fluorescence slope in assay [4] was -0.38 (inactive). The NADPH fluorescence slope in assay [5] is -2.2e-05 (inactive). Also, the slope in [6] is 0.0053 (inactive). Also, the compound was called inactive in assay [7].

Turning to `Cc1ccc(S(=O)(=O)C(C#N)c2nc3ccccc3nc2OC(C)C)cc1` (stereo not drawn), in [1], the cell count amounted to 493. The inhibition in assay [1] is 0% (inactive); in assay [3], -79.1% (inactive); in [8], 9.93% (inactive); in assay [9] it was 10.6% (inactive). Moreover, the inhibition of aggregation in assay [2] is -10.6% (inactive). Besides, the nuclei count came out at 103% in assay [2] and 114% in assay [3]. The fluorescence slope in [4] is -0.38 (inactive). The NADPH fluorescence slope in assay [5] is -8.6e-05 (inactive). Further, the slope in assay [6] is 0.00476 (inactive). The compound was called inactive in assay [7].

As to `COc1ccc(N2C(=O)c3cccc4cccc(c34)C2=O)nn1`, in assay [1], the cell count was determined as 345. For the same compound, the inhibition in assay [1] is 1.5% (inactive); in [3], -81.4% (inactive); in [8], 9.08% (inactive); in [9], 20.4% (inactive). For the same compound, in assay [2], the inhibition of aggregation was 4.9% (inactive). The nuclei count in assay [2] amounted to 105%; in assay [3], 114%. Moreover, the fluorescence slope in assay [4] is -0.421 (inactive). Besides, in assay [5], the NADPH fluorescence slope is -2.8e-05 (inactive). For the same compound, the slope in assay [6] is 0.00401 (inactive). Besides, the call in assay [7] was inactive.

For the origin of these results see PubChem BioAssay.
